From paper PMC7106177 (International Immunopharmacology, 2004)
Values after ≈ are worked out from the molar mass of the structure shown.

Key:
Type in all cases: cell-based, human
[1] = tested on: IL-8 production in HFL-1 cells; experiment: IL-8 production by TNF-α-stimulated HFL-1 cells; conditions: for IL-8 production reduced to (% of stimulated control): 1000 μg/ml, P<0.001; for IL-8 production reduced to (% of stimulated control) / concentration at which significant inhibition of IL-8 production was observed: TNF-α 24 h; for concentration at which significant inhibition of IL-8 production was observed: P<0.01
In short: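 HFL-1 fetal lung fibroblasts are grown in Ham's F-12 with 15% heat-inactivated FBS on collagen, then seeded at 5×10^4 cells/well and adhered overnight. Test compound is added in 1% FBS medium, with vehicle controls, followed by TNF-α 10 ng/ml for 24 h at 37 °C. Supernatant IL-8 is measured by sandwich ELISA, at least in duplicate. Data are mean±S.D. of three experiments, analysed by Student's t-test, with IC50 calculated from the ELISA data.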

[2] = tested on: eotaxin 1 production in HFL-1 cells; experiment: eotaxin 1 production by TNF-α plus IL-4-stimulated HFL-1 cells; conditions: HFL-1, TNF-α/IL-4 stimuli for 48 h; calculated from ELISA data
In short: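 Collagen-plated HFL-1 cells are seeded at 5×10^4/well and adhered overnight. Test compound in 1% FBS medium, or vehicle, is added, and the cells are then stimulated with TNF-α 10 ng/ml plus IL-4 20 U/ml for 48 h at 37 °C. Eotaxin 1 in the supernatant is quantified by sandwich ELISA, with samples at least in duplicate. Values are mean±S.D. of three independent experiments, compared by t-test, and IC50 is derived from the ELISA data.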

HFL-1 cells = experiment: cytotoxicity by LDH assay; conditions: calculated from LDH assay data; for CC30 (cytotoxicity), IL-8 condition: HFL-1, TNF-α stimuli for 24 h; for CC30 (cytotoxicity), eotaxin 1 condition: HFL-1, TNF-α/IL-4 stimuli for 48 h
In short: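 LDH leakage is measured in supernatants from the same HFL-1 cultures under both stimulation conditions: TNF-α 10 ng/ml for 24 h, or TNF-α plus IL-4 20 U/ml for 48 h. Test compound is in 1% FBS medium, and final EtOH or DMSO is mostly below 0.1%. LDH is read with a commercial LDH cytotoxicity kit.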

IL-8 mRNA in HFL-1 cells = experiment: RT-PCR analysis of IL-8 mRNA expression; conditions: TNF-α-stimulated HFL-1
[3] = tested on: eotaxin 1 mRNA in HFL-1 cells; experiment: RT-PCR analysis of eotaxin 1 mRNA expression; conditions: TNF-α plus IL-4-stimulated HFL-1

Row | Structure (SMILES) | IL-8 production reduced to (% of stimulated control) [1] [%] | concentration at which significant inhibition of IL-8 production was observed [1] | Eotaxin 1 IC50 [2] [µg/mL] | CC30 (cytotoxicity), IL-8 condition (HFL-1 cells) [µg/mL] | CC30 (cytotoxicity), eotaxin 1 condition (HFL-1 cells) [µg/mL] | effect on IL-8 mRNA expression (IL-8 mRNA in HFL-1 cells) | IL-8 IC50 ([1]; HFL-1, TNF-α stimuli for 24 h, calculated from ELISA data) [µg/mL] | effect on eotaxin 1 mRNA expression [3] | doses needed to inhibit IL-8 and eotaxin 1 production ([1]; IL-8 and eotaxin 1 production, HFL-1) [mg/mL]
1 | CC1(C)[C@@H](O[C@H]2O[C@H](C(=O)O)[C@@H](O)[C@H](O)[C@H]2O[C@@H]2O[C@H](C(=O)O)[C@@H](O)[C@H](O)[C@H]2O)CC[C@]2(C)[C@H]3C(=O)C=C4[C@@H]5C[C@@](C)(C(=O)O)CC[C@]5(C)CC[C@@]4(C)[C@]3(C)CC[C@@H]12 [18α-GL, glycyrrhizin] | 25 | more than 300 μg/ml | 25 | 330 (≈ 401 µM) | >1000 | did not indicate significant effect | – | – | –
2 | CC1(C)[C@@H](O[C@H]2O[C@H](C(=O)O)[C@@H](O)[C@H](O)[C@H]2O[C@@H]2O[C@H](C(=O)O)[C@@H](O)[C@H](O)[C@H]2O)CC[C@]2(C)[C@H]3C(=O)C=C4[C@@H]5C[C@@](C)(C(=O)O)CC[C@]5(C)CC[C@@]4(C)[C@]3(C)CC[C@@H]12 [18β-GL, glycyrrhizin] | 25 | more than 300 μg/ml | >300 | >1000 | >1000 | – | 370 | did not inhibit it at the same doses | –
3 | CC1(C)[C@@H](O[C@H]2O[C@H](C(=O)O)[C@@H](O)[C@H](O)[C@H]2O[C@@H]2O[C@H](C(=O)O)[C@@H](O)[C@H](O)[C@H]2O)CC[C@]2(C)[C@H]3C(=O)C=C4[C@@H]5C[C@@](C)(C(=O)O)CC[C@]5(C)CC[C@@]4(C)[C@]3(C)CC[C@@H]12 [GL, Glycyrrhizin] | – | – | – | – | – | – | – | – | ~1
